Source: ChEMBL document CHEMBL1124597, “Quinones. 4. Novel eicosanoid antagonists: synthesis and pharmacological evaluation” (J Med Chem, 1989)

Key:
Assay type in all cases: functional
Oryctolagus cuniculus [1] = organism: Oryctolagus cuniculus; assay: In vitro percent inhibition against U-44,069 (10e-7 M) induced contraction of rabbit aorta at 10e-5 M concentration.
Summary of the method: (§1)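 Rabbit aortic strips (2-3 mm × 3 cm) in Krebs-Henseleit, 37 °C, 95% O2/5% CO2, 2 g resting tension, isometric recording. Drugs (final 10⁻⁵ to 10⁻⁸ M, 0.01% DMSO) added 10 min before U-44069 (2-6 nM, about 50% of the 30 mM KCl contraction). Percent inhibition, or concentration reducing contraction by 50%; duplicate means.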

Oryctolagus cuniculus [2] = organism: Oryctolagus cuniculus; assay: In vitro percent inhibition against U-44,069 (10e-7 M) induced contraction of rabbit aorta at 10e-6 M concentration; summary of the method: as §1
Oryctolagus cuniculus [3] = organism: Oryctolagus cuniculus; assay: In vitro concentration that reduced U-44069-induced contraction of the rabbit aorta by 50%; summary of the method: as §1
Oryctolagus cuniculus [4] = organism: Oryctolagus cuniculus; assay: In vitro percent inhibition against U-44,069 (10e-7 M) induced contraction of rabbit aorta at 10e-7 M concentration; summary of the method: as §1

## CC1=C(C)C(=O)C(C(CCCCCc2nnn[nH]2)c2ccccc2)=C(C)C1=O (centres undefined)
Oryctolagus cuniculus [1]
  Inhibition: 2%

## CC1=C(C)C(=O)C(C(CCCCCCCCC(=O)O)c2ccccc2)=C(C)C1=O (centres undefined)
Oryctolagus cuniculus [1]
  Inhibition: 41%

## CC1=C(C)C(=O)C(C(CCCC#CC(=O)O)c2ccccc2)=C(C)C1=O (centres undefined)
Oryctolagus cuniculus [1]
  Inhibition: 72%

## CC1=C(C)C(=O)C(C(CCCCCC(=O)NCC(=O)O)c2ccccc2)=C(C)C1=O (centres undefined)
Oryctolagus cuniculus [1]
  Inhibition: 0%

## CC1=C(C)C(=O)C(C(CCCCCC(=O)O)c2cccc(F)c2)=C(C)C1=O (centres undefined)
Oryctolagus cuniculus [2]
  Inhibition: 31%
Oryctolagus cuniculus [1]
  Inhibition: 100%
Oryctolagus cuniculus [3]
  IC50: 1900 nM

## CC1=C(C)C(=O)C(C(CCCCCC(=O)O)c2ccc(C)cc2)=C(C)C1=O (centres undefined)
Oryctolagus cuniculus [2]
  Inhibition: 50%
Oryctolagus cuniculus [1]
  Inhibition: 100%
Oryctolagus cuniculus [3]
  IC50: 1000 nM

## CC1=C(C)C(=O)C(C(CCC(=O)NCC(=O)O)c2ccccc2)=C(C)C1=O (centres undefined)
Oryctolagus cuniculus [1]
  Inhibition: 0%

## CC1=C(C)C(=O)C(C(CCCCCC(=O)O)c2cccc(C(F)(F)F)c2)=C(C)C1=O (centres undefined)
Oryctolagus cuniculus [1]
  Inhibition: 64%

## CC1=C(C)C(=O)C(C(CCC(=O)O)c2ccccc2)=C(C)C1=O (centres undefined)
Oryctolagus cuniculus [1]
  Inhibition: 0%

## CC1=C(C)C(=O)C(C(C)CCCCCC(=O)O)=C(C)C1=O (centres undefined)
Oryctolagus cuniculus [1]
  Inhibition: 0%

## CC1=C(C(CCCCCC(=O)O)c2ccc(F)cc2)C(=O)c2ccccc2C1=O (centres undefined)
Oryctolagus cuniculus [4]
  Inhibition: 78%
Oryctolagus cuniculus [2]
  Inhibition: 100%
Oryctolagus cuniculus [1]
  Inhibition: 100%

## CC1=C(C)C(=O)C(C(CCOc2cccc(C(=O)O)c2)c2ccccc2)=C(C)C1=O (centres undefined)
Oryctolagus cuniculus [1]
  Inhibition: 2%

## CC1=C(C(CCCCCC(=O)O)c2ccccc2)C(=O)c2ccccc2C1=O (centres undefined)
Oryctolagus cuniculus [4]
  Inhibition: 20%
Oryctolagus cuniculus [2]
  Inhibition: 99%
Oryctolagus cuniculus [1]
  Inhibition: 100%
Oryctolagus cuniculus [3]
  IC50: 240 nM

## CC1=C(C)C(=O)C(C(CCCCCC(=O)O)c2ccccc2C)=C(C)C1=O (centres undefined)
Oryctolagus cuniculus [2]
  Inhibition: 0%
Oryctolagus cuniculus [1]
  Inhibition: 99%
Oryctolagus cuniculus [3]
  IC50: 3200 nM

## COc1ccccc1C(CCCCCC(=O)O)C1=C(C)C(=O)C(C)=C(C)C1=O (centres undefined)
Oryctolagus cuniculus [1]
  Inhibition: 0%

## CC1=C(C)C(=O)C(C(CCCCC(C)(C)C(=O)O)c2ccccc2)=C(C)C1=O (centres undefined)
Oryctolagus cuniculus [1]
  Inhibition: 12%

## CC1=C(C)C(=O)C(C(CCCCCC(N)=O)c2ccccc2)=C(C)C1=O (centres undefined)
Oryctolagus cuniculus [1]
  Inhibition: 6%

## COc1ccc(C(CCCCCC(=O)O)C2=C(C)C(=O)C(C)=C(C)C2=O)cc1 (centres undefined)
Oryctolagus cuniculus [2]
  Inhibition: 3%
Oryctolagus cuniculus [1]
  Inhibition: 100%
Oryctolagus cuniculus [3]
  IC50: 3000 nM

## COC(=O)CCCCCC(C1=C(C)C(=O)C(C)=C(C)C1=O)c1ccccc1 (centres undefined)
Oryctolagus cuniculus [2]
  Inhibition: 36%
Oryctolagus cuniculus [1]
  Inhibition: 95%
Oryctolagus cuniculus [3]
  IC50: 1400 nM
